Test results: paper PMC6516474 (Journal of the American Chemical Society, 2019)
Read-outs that look alike come from different tables or passages of the source. Starred links: 1 amine or outer side, 2 acyl side, 3 side chain; linkers in the order of their positions; H or OH if unused. Positions of bridges follow the written chain, without caps; N, C: chain ends. Non-standard residues stand in square brackets, D forms with d. Residues, ends and D or L forms follow the SMILES beside them. Chains are numbered I, II in the order given. Actinocin(9to1) = Cc1c2oc3c(C)ccc(C(=O)[*:1])c3nc-2c(C(=O)[*:2])c(N)c1=O; NMeV = CN[C@H](C(=O)O)C(C)C; Sar = CNCC(=O)O

What was measured:
[1] = tested on: HFF1 (a human fibroblast line); assay: Toxicity against HFF1; format: cell-based
[2] = tested on: HEK293T; assay: AlamarBlue proliferation assay, HEK293T; format: cell-based; conditions: for fold more potent than 81 and digoxin 82: EC50 comparison
[3] = tested on: NIH-3T3; assay: AlamarBlue proliferation assay, NIH-3T3; format: cell-based, mouse; conditions: for toxicity to NIH-3T3: growth inhibition screen at 1 and 3 µM; for toxicity against NIH-3T3: 3 µM; for EC50: read-out: EC50 NIH-3T3, NIH-3T3, inherently-insensitive line
[4] = tested on: γ-H2AX; assay: Immunofluorescence DNA-damage response, HeLa; format: cell-based, human; conditions: 24 h, 79a 0.015 µM, 92 0.012 µM
[5] = tested on: caspase-3; assay: Immunofluorescence apoptosis, HeLa; format: cell-based, human; conditions: 24 h, 79a 0.015 µM, 92 0.012 µM
[6] = tested on: γ-H2AX; assay: Immunofluorescence DNA-damage response, NIH-3T3; format: cell-based, mouse; conditions: NIH-3T3, 24 h; 79a 0.111 µM, 92 0.038 µM, 97 0.042 µM; mitomycin C as validation
[7] = tested on: MDA-MB-231; assay: Proliferation EC50, MDA-MB-231; format: cell-based, human; conditions: for fold more potent than 79a: MDA-MB-231, EC50 comparison; for EC50: read-out: EC50 MDA-MB-231, MDA-MB-231
[8] = tested on: caspase-3 activation; assay: Immunofluorescence apoptosis, NIH-3T3; format: cell-based, mouse; conditions: NIH-3T3, 24 h; 79a 0.111 µM, 92 0.038 µM, 97 0.042 µM; mitomycin C as validation
[9] = tested on: HF-II-E (a hepatoma line from rat); assay: Toxicity against HF-II-E; format: cell-based
[10] = tested on: MEFs (a mouse embryonic fibroblast line); assay: Toxicity against MEF; format: cell-based; conditions: 3 µM
[11] = tested on: U87; assay: Proliferation EC50, U87; format: cell-based, human; conditions: U87, EC50 comparison
[12] = tested on: HEPG2; assay: Proliferation EC50, HEPG2; format: cell-based, human; conditions: HEPG2, EC50 comparison
[13] = tested on: cancer cell lines; assay: Broad anticancer activity over cancer cell lines; format: cell-based; conditions: range over cancer cell lines
[14] = tested on: RAW (a virally-transformed mouse macrophage line); assay: Toxicity against RAW; format: cell-based
[15] = tested on: HEK293T, HeLa, Cos7, Raji, NIH-3T3; assay: AlamarBlue proliferation screen over a cell line panel; format: cell-based; conditions: 2 days
Summary of the method: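 Panel includes Raji (human Burkitt's lymphoma, grown in suspension) and NIH-3T3 (non-transformed mouse fibroblast) alongside adherent lines. Test compounds were screened at 2 µM and 0.6 µM, and proliferation was read by AlamarBlue over 2 days. The assay was validated by comparing normalized AlamarBlue signal averages of DMSO-treated cells with those of cells given 2 µg/ml puromycin (Z′ factor calculated).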

[16] = Homo sapiens, HEK-293T, 48 h, read-out: EC50 in HEK293T
[17] = read-out: EC50 in HEK293T cells, HEK293T, 5 most potent compounds
[18] = read-out: EC50 in HEK293T, HEK293T, proliferation over 2 days, AlamarBlue
[19] = Homo sapiens, HEK-293T, read-out: EC50 in HEK293T cells

Question: Which “effect against HFF1” value [1] does the source give for C[C@@H]1O[C@@H](O[C@H]2C[C@@H](O)[C@]3(CO)[C@H]4[C@H](O)C[C@]5(C)[C@@H](C6=CC(=O)OC6)CC[C@]5(O)[C@@H]4CC[C@]3(O)C2)[C@H](O)[C@H](O)[C@H]1O [compound 2, ouabain] here?
Answer: effective

Question: What about the EC50 [2, 16] of the same compound?
Answer: < 1000 nM

Question: What about the “toxicity to NIH-3T3” value [3] of the same compound?
Answer: none of which were toxic to NIH-3T3

Question: For CN[C@@H]1C[C@H]2O[C@@](C)([C@@H]1OC)n1c3ccccc3c3c4c(c5c6ccccc6n2c5c31)C(=O)NC4 [Staurosporine, reference compound], which γ-H2AX upregulation [4] is on record?
Answer: upregulated

Question: And the caspase-3 upregulation [5]?
Answer: upregulated

Question: What does the source list for C[C@@H]1O[C@@H](O[C@H]2CC[C@@]3(C)[C@H](CC[C@@H]4[C@@H]3CC[C@]3(C)[C@@H](C5=CC(=O)OC5)CC[C@]43O)C2)[C@H](O)[C@H](O)[C@H]1O [compound 97, digitoxigenin-L-α-rhamnoside]?
Answer: γ-H2AX upregulation (DNA-damage response) [6]: did not upregulate; fold more potent than 79a [7]: 3–4 fold; EC50 [7]: 42 nM; caspase-3 activation [8]: did not upregulate; effect against HF-II-E [9]: ineffective; toxicity against MEF [10]: nontoxic; fold more potent than 81 and digoxin 82 ([2]; HEK293T): 2–3 fold; EC50 [2, 17]: < 100 nM; fold more potent than 79a [11]: 3–4 fold; fold more potent than 79a [12]: 3–4 fold; concentrations of broad anticancer activity [13]: 10 to 100 nM; toxicity against NIH-3T3 [3]: nontoxic; EC50 [3]: > 3000 nM; effect against RAW [14]: ineffective

Question: Which results are given for C[C@]12CC[C@H]3[C@@H](CC[C@@H]4C[C@@H](O)CC[C@@]43CO)[C@@]1(O)CC[C@@H]2C1=CC(=O)OC1 [compound 5, cannogenol]?
Answer: EC50 [2, 18]: ~1000 nM; activity against NIH-3T3 in proliferation screen ([3]; 2 µM, 2 days): activity against every line except NIH-3T3; activity in proliferation screen ([15]; 0.6 µM): affecting most lines; activity in proliferation screen ([15]; 2 µM): active

Question: Which “γ-H2AX upregulation (DNA-damage response)” value [6] does the source give for C[C@@H]1O[C@@H](O[C@H]2CC[C@@]3(CO)[C@H](CC[C@@H]4[C@@H]3CC[C@]3(C)[C@@H](C5=CC(=O)OC5)CC[C@]43O)C2)[C@H](O)[C@H](O)[C@H]1O [79a, cannogenol-L-α-rhamnoside] here?
Answer: did not upregulate

Question: What about the EC50 [7] of the same compound?
Answer: 111 nM

Question: And the caspase-3 activation [8]?
Answer: did not upregulate

Question: What about the “toxicity against MEF” value [10] of the same compound?
Answer: nontoxic

Question: What about the “fold more potent than 81 and digoxin 82” value ([2]; HEK293T) of the same compound?
Answer: 2–3 fold

Question: And the EC50 [2, 17]?
Answer: < 100 nM

Question: What about the “concentrations of broad anticancer activity” value [13] of the same compound?
Answer: 10 to 100 nM

Question: And the γ-H2AX upregulation [4]?
Answer: upregulated significantly

Question: What about the caspase-3 upregulation [5] of the same compound?
Answer: Little upregulation

Question: And the “toxicity against NIH-3T3” value [3]?
Answer: nontoxic

Question: And the “toxicity to NIH-3T3” value [3]?
Answer: none of which were toxic to NIH-3T3

Question: What about the EC50 [3] of the same compound?
Answer: > 3000 nM

Question: How did the “γ-H2AX upregulation (DNA-damage response)” value [6] turn out when C[C@@H]1O[C@H](O[C@H]2CC[C@]3(CO)[C@H]4CC[C@]5(C)[C@@H](C6=CC(=O)OC6)CC[C@]5(O)[C@@H]4CC[C@]3(O)C2)[C@H](O)[C@H](O)[C@H]1O [compound 92, strophanthidol-L-α-rhamnoside] was run?
Answer: did not upregulate

Question: And the “fold more potent than 79a” value [7]?
Answer: 3–4 fold

Question: What about the EC50 [7] of the same compound?
Answer: 38 nM

Question: What about the caspase-3 activation [8] of the same compound?
Answer: did not upregulate

Question: And the “effect against HF-II-E” value [9]?
Answer: ineffective

Question: And the “toxicity against MEF” value [10]?
Answer: nontoxic

Question: What about the “fold more potent than 81 and digoxin 82” value ([2]; HEK293T) of the same compound?
Answer: 2–3 fold

Question: And the EC50 [2, 17]?
Answer: < 100 nM

Question: And the “fold more potent than 79a” value [11]?
Answer: 3–4 fold

Question: And the “fold more potent than 79a” value [12]?
Answer: 3–4 fold

Question: What about the “concentrations of broad anticancer activity” value [13] of the same compound?
Answer: 10 to 100 nM

Question: And the γ-H2AX upregulation [4]?
Answer: upregulated significantly

Question: What about the caspase-3 upregulation [5] of the same compound?
Answer: Little upregulation

Question: And the “toxicity against NIH-3T3” value [3]?
Answer: nontoxic

Question: What about the EC50 [3] of the same compound?
Answer: > 3000 nM

Question: How did the EC50 [2, 16] turn out when Cc1c2oc3c(C)ccc(C(=O)N[C@@H]4C(=O)N[C@H](C(C)C)C(=O)N5CCC[C@H]5C(=O)N(C)CC(=O)N(C)[C@@H](C(C)C)C(=O)O[C@@H]4C)c3nc-2c(C(=O)N[C@@H]2C(=O)N[C@H](C(C)C)C(=O)N3CCC[C@H]3C(=O)N(C)CC(=O)N(C)[C@@H](C(C)C)C(=O)O[C@@H]2C)c(N)c1=O [actinomycin D] (I: T[dV]P[Sar][NMeV] / II: T[dV]P[Sar][NMeV]; ester I:1-I:C, II:1-II:C; linker I:N-II:N via Actinocin(9to1)) was run?
Answer: 2 nM

Question: What does the source list for C[C@H]1O[C@@H](O[C@H]2[C@@H](O)C[C@H](O[C@H]3[C@@H](O)C[C@H](O[C@H]4CC[C@@]5(C)[C@H](CC[C@@H]6[C@@H]5C[C@@H](O)[C@]5(C)[C@@H](C7=CC(=O)OC7)CC[C@]65O)C4)O[C@@H]3C)O[C@@H]2C)C[C@H](O)[C@@H]1O [compound 82, digoxin]?
Answer: EC50 [2, 16]: < 1000 nM; EC50 [2, 19]: < 100 nM; toxicity to NIH-3T3 [3]: none of which were toxic to NIH-3T3

Question: With C[C@H]1CCC/C=C/[C@@H]2C[C@H](O)C[C@H]2[C@H](O)/C=C/C(=O)O1 [brefeldin A] as the compound, how does the EC50 [2, 16] read?
Answer: 200 nM

Question: Which “effect against HFF1” value [1] does the source give for C[C@H]1O[C@@H](O[C@H]2[C@@H](O)C[C@H](O[C@H]3[C@@H](O)C[C@H](O[C@H]4CC[C@@]5(C)[C@H](CC[C@@H]6[C@@H]5CC[C@]5(C)[C@@H](C7=CC(=O)OC7)CC[C@]65O)C4)O[C@@H]3C)O[C@@H]2C)C[C@H](O)[C@@H]1O [compound 81, digitoxin] here?
Answer: effective

Question: And the EC50 [2, 16]?
Answer: < 1000 nM

Question: And the EC50 [2, 19]?
Answer: < 100 nM

Question: What about the “toxicity to NIH-3T3” value [3] of the same compound?
Answer: none of which were toxic to NIH-3T3

Question: Which results are given for CO[C@@]12[C@H](COC(N)=O)C3=C(C(=O)C(C)=C(N)C3=O)N1C[C@@H]1N[C@@H]12 [mitomycin C, reference compound]?
Answer: γ-H2AX upregulation (DNA-damage response) [6]: DDR-upregulation; caspase-3 activation [8]: Caspase-3-uregulation only in NIH-3T3; EC50 [2, 16]: 4000 nM

Question: Which EC50 [2, 16] does the source give for C[C@]12CC[C@H](O)C[C@H]1CC[C@@H]1[C@@H]2CC[C@]2(C)[C@@H](C3=CC(=O)OC3)CC[C@]12O [compound 80, digitoxigenin, reference compound] here?
Answer: < 1000 nM

Question: What about the “toxicity to NIH-3T3” value [3] of the same compound?
Answer: none of which were toxic to NIH-3T3

Question: C[C@]12C[C@@H](O)[C@H]3[C@@H](CC[C@]4(O)C[C@@H](O)C[C@@H](O)[C@]34CO)[C@@]1(O)CC[C@@H]2C1=CC(=O)OC1 [compound 1, ouabagenin] was tested. Which “effect against HFF1” value [1] did it give?
Answer: effective

Question: And the EC50 [2, 18]?
Answer: < 1000 nM

Question: And the “toxicity to NIH-3T3” value [3]?
Answer: none of which were toxic to NIH-3T3
